Laboratory results published in paper PMC6468299 (Nucleic Acids Research, 2019).

Biological target: T1, Pol-γ (exo- mutant) (Homo sapiens, UniProt P54098, D198A/E200A)
T1 sequence (P54098 26-1239 D198A/E200A limits assumed): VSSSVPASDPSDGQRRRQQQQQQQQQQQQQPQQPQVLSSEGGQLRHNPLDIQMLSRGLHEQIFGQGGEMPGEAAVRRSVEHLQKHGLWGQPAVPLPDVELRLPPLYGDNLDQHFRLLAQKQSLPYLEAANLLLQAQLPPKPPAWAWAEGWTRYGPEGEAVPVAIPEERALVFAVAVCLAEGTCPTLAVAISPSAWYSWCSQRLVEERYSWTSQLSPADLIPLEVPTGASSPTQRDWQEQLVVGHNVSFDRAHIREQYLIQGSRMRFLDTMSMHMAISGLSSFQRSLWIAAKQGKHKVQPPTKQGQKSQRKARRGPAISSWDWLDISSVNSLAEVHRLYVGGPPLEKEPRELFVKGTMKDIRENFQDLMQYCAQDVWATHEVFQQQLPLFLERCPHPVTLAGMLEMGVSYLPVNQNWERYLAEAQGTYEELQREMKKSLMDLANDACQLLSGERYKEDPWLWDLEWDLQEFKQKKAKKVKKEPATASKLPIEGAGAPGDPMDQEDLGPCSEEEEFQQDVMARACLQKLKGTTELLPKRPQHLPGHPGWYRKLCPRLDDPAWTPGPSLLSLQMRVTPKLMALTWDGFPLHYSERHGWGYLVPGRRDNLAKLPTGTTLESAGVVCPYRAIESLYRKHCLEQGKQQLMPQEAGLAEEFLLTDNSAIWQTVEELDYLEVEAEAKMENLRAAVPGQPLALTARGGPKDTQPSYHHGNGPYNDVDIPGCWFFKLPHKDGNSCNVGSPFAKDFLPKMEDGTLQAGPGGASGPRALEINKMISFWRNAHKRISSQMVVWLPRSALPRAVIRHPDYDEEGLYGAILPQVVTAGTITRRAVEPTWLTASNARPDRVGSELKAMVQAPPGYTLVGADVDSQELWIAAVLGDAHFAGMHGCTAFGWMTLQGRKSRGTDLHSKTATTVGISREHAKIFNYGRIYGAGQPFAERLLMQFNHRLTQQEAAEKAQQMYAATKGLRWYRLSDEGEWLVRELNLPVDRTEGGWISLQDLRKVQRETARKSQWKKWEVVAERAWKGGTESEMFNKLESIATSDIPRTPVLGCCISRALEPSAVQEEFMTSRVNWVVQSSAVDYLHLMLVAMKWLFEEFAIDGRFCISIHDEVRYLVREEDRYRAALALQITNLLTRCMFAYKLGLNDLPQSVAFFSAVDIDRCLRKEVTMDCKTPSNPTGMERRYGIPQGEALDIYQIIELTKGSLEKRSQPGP
Test: Non-obligate chain termination assay
Assay type: biochemical
Conditions: for chain elongation with analog in excess over dTTP: analog 1 μM at 10-fold (FIAU-TP also 100-fold) excess over dTTP; for chain elongation with analog substituted for dTTP: analog 1 μM, no dTTP; for effect on chain elongation in the presence of native dTTP: dTTP 1 μM, analog at 0.01, 0.1 or 1 μM, 37°C, 10 min
Summary of the method: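 A 23-mer DNA primer was 5′-end labelled with γ-³²P ATP and annealed to a 50-mer template. Extension required reading through nine consecutive template adenosines. Reactions used 10 units exonuclease-deficient human Pol-γ, with test analogue (0.01–1 μM) alone or with dTTP, plus native dATP/dCTP/dGTP, for 10 min at 37°C. Samples were stopped with loading dye, heated 100°C 5 min, run on 12% urea PAGE and phosphorimaged.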

Row | Structure (SMILES) | chain elongation with analog in excess over dTTP | chain elongation with analog substituted for dTTP | effect on chain elongation in the presence of native dTTP
1 | O=c1ccn([C@@H]2O[C@H](COP(=O)(O)OP(=O)(O)OP(=O)(O)O)[C@@H](O)[C@H]2F)c(=O)[nH]1 [2′-F-UTP] | the presence of dTTP reduced the elongation defect | weak smear of elongated species with very little full-length product | essentially no impact on chain elongation
2 | O=c1[nH]c(=O)n([C@@H]2O[C@H](COP(=O)(O)OP(=O)(O)OP(=O)(O)O)[C@@H](O)[C@@H]2F)cc1I [FIAU-TP, fialuridine triphosphate, reference compound] | continued to strongly impair elongation | restricted elongation products to 31 nucleotides in length | caused a reduction in full-length product and an increase in shorter products at the highest concentration
